Measurements taken from the array DNA melting data of Ke et al. (doi:10.1101/2024.01.08.574731).

What was measured:
[1] = melting temperature; fluorescence melt of hairpins on a sequencing array, two-state fit, raised by 9.35 °C to match UV melts; settings: sodium 0.088 M
Procedure, shortened: (§1)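 On a sequenced MiSeq flow cell, library hairpins with annealed Cy3 and quencher oligos were imaged for Cy3 fluorescence in 2.5 °C steps up to 60 °C, in 50 mM Na-HEPES pH 8.0, 25 mM NaCl. Normalisation used pre-quench Cy3 and control constructs. Bootstrapped two-state fits gave melting temperature and folding enthalpy, combined by inverse variance across four replicates and with fitted temperatures raised by 9.35 °C to match UV melts.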

[2] = folding enthalpy; higher = less favourable; fluorescence melt of hairpins on a sequencing array, two-state fit; settings: sodium 0.088 M
Procedure, shortened: as §1

Sequence | Tm [1] [°C] | folding enthalpy [2] [kcal/mol]
GGGCGCGGAAACACGCCC (((((.(....).))))) | 66.5 | -34
GGGCGCGGAAACGCACCC (((.(((....))).))) | 62.6 | -43.8
GGGCGGACGAAAGTCCCC (((..(((....)))))) | 50.6 | -13.8
GGGCGGCCGAAAGGCCCC (((..(((....)))))) | 57.1 | -10.4
GGGCGGCGAAAGCCACCC (((.(((....))).))) | 67.3 | -26.3
GGGCGGCGAAAGCCTCCC (((.(((....))).))) | 61.2 | -21.9
GGGCGGGGAAACCCGTCC ((.((((....)))).)) | 65 | -37.3
GGGCGTGGAAACGCGTCC ((.((.(....).)).)) | 50.7 | -12.9
GGGCTACCGAAAGGTCCC (((..(((....)))))) | 39.4 | -18.8
GGGCTAGAAATAGCCC ((((((....)))))) | 64 | -30.3
GGGCTAGGAAACTAGCTC (.(((((....))))).) | 50.9 | -28.9
GGGCTAGGAAACTGGCTC (.((.((....)).)).) | 40.9 | -20.4
GGGCTCCCGAAAGGGCCC (((..(((....)))))) | 56 | -29.5
GGGCTCCGAAAGGACCCC (((.(((....))).))) | 53.9 | -20.5
GGGCTCGAAAGAGGCCC ((((((....))).))) | 69 | -14.3
GGGCTCGAAAGAGTACCC ((((((....)))..))) | 45 | -17.5
GGGCTCGAAAGAGTCCCC ((((((....)))..))) | 60.3 | -15.8
GGGCTCGGAAACGGGCTC (.((.((....)).)).) | 49.6 | -20.2
GGGCTGACGAAAGTCCCC (((..(((....)))))) | 42.8 | -18.1
GGGCTGCCGAAAGGCCCC (((..(((....)))))) | 46.2 | -16
GGGCTGCGAAAGCACCC (((.(((....)))))) | 57.2 | -21.4
GGGCTGCGAAAGCACCCC (((.(((....))).))) | 57.3 | -18.2
GGGCTGGGAAACCAGTCC ((.((((....)))).)) | 57.3 | -42.5

Sequence | Tm [1] [°C] | folding enthalpy [2] [kcal/mol]
GGGCTGGGAAACTAGCCC (((((.(....).))))) | 58.1 | -45.3
GGGCTTCGAAAGAAACCC (((.(((....))).))) | 49.6 | -30.2
GGGCTTCGAAAGAACCC (((.(((....)))))) | 48.6 | -28.9
GGGCTTGGAAACAGGCTC (.((.((....)).)).) | 38.3 | -24.4
GGGCTTGGAAACAGGTCC ((.(.((....)).).)) | 39.7 | -27.9
GGGGAAGAAATTCCCC ((((((....)))))) | 57.1 | -30.8
GGGGAAGCGAAAGCTCCC (((..(((....)))))) | 59.8 | -17.8
GGGGAAGGAAACCTCCCC (((((.(....).))))) | 47.8 | -43.9
GGGGACACGAAAGTGCCC (((..(((....)))))) | 55.5 | -20.5
GGGGACGAAAGTCCACCC ((((((....)))..))) | 55.2 | -11.2
GGGGACGAAAGTCGCCCC ((((((....)))..))) | 65.4 | -11
GGGGACGAAAGTCTTCCC ((((((....)))..))) | 39.3 | -17.8
GGGGAGCCGAAAGGCCCC (((..(((....)))))) | 61.9 | -13.2
GGGGAGGGAAACCCCCCC ((((.((....)).)))) | 54.5 | -34.1
GGGGATCGAAAGATGCCC (((.(((....))).))) | 59.4 | -48.8
GGGGATGAAAATCCCC ((((((....)))))) | 66.2 | -33.7
GGGGATGCGAAAGCACCC (((..(((....)))))) | 56.2 | -17.2
GGGGATGGAAACGTCCTC (.(((.(....).))).) | 36.1 | -27
GGGGCAGCGAAAGCTCCC (((..(((....)))))) | 56 | -16.7
GGGGCCGAAAGGCCACCC ((((((....)))..))) | 60 | -10.1
GGGGCCGAAAGGCCTCCC ((((((....)))..))) | 54.8 | -9.22
GGGGCCGAAAGGCTACCC ((((((....)))..))) | 53.2 | -14.8
GGGGCGGGAAACCGCCTC (.(((((....))))).) | 60.5 | -12

Sequence | Tm [1] [°C] | folding enthalpy [2] [kcal/mol]
GGGGCTCGAAAGAGTCCC (((.(((....))).))) | 67.7 | -42.8
GGGGGATCGAAAGATCCC (((..(((....)))))) | 59.9 | -8.42
GGGGGCGGAAACACCCCC (((((.(....).))))) | 56.9 | -39.3
GGGGGGGGAAACCTCCCC ((((.((....)).)))) | 59.9 | -34
GGGGGTCGAAAGACTCCC (((.(((....))).))) | 63.4 | -43.5
GGGGGTTCGAAAGAACCC (((..(((....)))))) | 58.9 | -7.33
GGGGTAACGAAAGTTCCC (((..(((....)))))) | 49.9 | -23.8
GGGGTAGGAAACTGCCCC ((((.((....)).)))) | 57.2 | -47.3
GGGGTAGGAAACTGTCCC (((..((....))..))) | 36.2 | -25.5
GGGGTATCGAAAGATCCC (((..(((....)))))) | 50.4 | -22.4
GGGGTCGAAAGACAACCC ((((((....)))..))) | 48.8 | -21.2
GGGGTCGAAAGACCGCCC ((((((....)))..))) | 52.7 | -11.3
GGGGTCGAAAGACGTCCC ((((((....)))..))) | 42.4 | -18.5
GGGGTCGAAAGACTACCC ((((((....)))..))) | 45.2 | -18
GGGGTCGGAAACAACCCC (((((.(....).))))) | 48.3 | -31.7
GGGGTCGGAAACGGCTCC ((.(.((....)).).)) | 49.6 | -42.8
GGGGTCTCGAAAGAGCCC (((..(((....)))))) | 58.9 | -28.6
GGGGTGGGAAACCGTCCC (((..((....))..))) | 45.2 | -18.5
GGGGTTCGAAAGAATCCC (((.(((....))).))) | 58.6 | -43.8
GGGGTTGCGAAAGCACCC (((..(((....)))))) | 59.5 | -19
GGGGTTGGAAACAACTCC ((.((((....)))).)) | 51.3 | -37.5
GGGGTTGGAAACAGCTCC ((.(.((....)).).)) | 37 | -24.6
